Yeast lifespan up: compounds extending yeast replicative lifespan, primary screen, S. cerevisiae, OD615; S. cerevisiae growth with nicotinamide; deaD strain in restrictive glucose medium; inhibition of the nicotinamide effect, % at 10 µM; hit rate 0.68% among 130,000;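 active = inhibition above a set limit, placed 3 SD over the median of all compounds, cut at about 26% in these data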;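 note: 0% = nicotinamide-treated wells and 100% = cells grown without nicotinamide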
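Test system – modified budding yeast, DeaD strain · Compound – single dose 10 µM compound, 0.25% DMSO · Times – culture preincubation 4 h, compound exposure 48 h, both 30 °C · Detection – optical density (absorbance) at 615 nm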
RAM network inh: inhibitors of the yeast RAM network, primary screen, dse1pr::URA3 reporter, 5-FOA selection | S. cerevisiae dse1pr::URA3 reporter, 5-FOA growth OD615, 2 d; analog-sensitive cbk1-as2 kinase mutant strain | inhibition, % at 50 µM | hit rate 1.8% among 190,000;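 active = inhibition above a set limit, 3 SD over mean compound inhibition, cut at about 8.4% in these data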;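 note: 0% = DMSO-only wells with no growth and 100% = 10 µM 1-NA-PP1 full growth; inhibition rescues growth on 5-FOA so higher OD means more RAM inhibition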
KCC2 mod: KCC2 cotransporter modulators, thallium flux, primary screen, cell-based, HEK293 KCC2, FluoZin-2 fluorescence, MLSMR. Solute carrier family 12 member 5 (Homo sapiens), Q9H2X9. KCC2 cells, thallium flux FluoZin-2 fluorescence. B-score of Tl+ flux slope (higher = more flux/activation; lower = inhibition) at 10 µM. hit rate 2.2% among 190,000. AID 1456, 2008;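 active = thallium flux slope and its plate-corrected score both differing from the plate sample mean at a set confidence after two filtering rounds, in either direction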;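 note: slope of fluorescence scaled to starting intensity during 10 to 20 s after thallium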
Target sequence (Q9H2X9 whole entry, looked up): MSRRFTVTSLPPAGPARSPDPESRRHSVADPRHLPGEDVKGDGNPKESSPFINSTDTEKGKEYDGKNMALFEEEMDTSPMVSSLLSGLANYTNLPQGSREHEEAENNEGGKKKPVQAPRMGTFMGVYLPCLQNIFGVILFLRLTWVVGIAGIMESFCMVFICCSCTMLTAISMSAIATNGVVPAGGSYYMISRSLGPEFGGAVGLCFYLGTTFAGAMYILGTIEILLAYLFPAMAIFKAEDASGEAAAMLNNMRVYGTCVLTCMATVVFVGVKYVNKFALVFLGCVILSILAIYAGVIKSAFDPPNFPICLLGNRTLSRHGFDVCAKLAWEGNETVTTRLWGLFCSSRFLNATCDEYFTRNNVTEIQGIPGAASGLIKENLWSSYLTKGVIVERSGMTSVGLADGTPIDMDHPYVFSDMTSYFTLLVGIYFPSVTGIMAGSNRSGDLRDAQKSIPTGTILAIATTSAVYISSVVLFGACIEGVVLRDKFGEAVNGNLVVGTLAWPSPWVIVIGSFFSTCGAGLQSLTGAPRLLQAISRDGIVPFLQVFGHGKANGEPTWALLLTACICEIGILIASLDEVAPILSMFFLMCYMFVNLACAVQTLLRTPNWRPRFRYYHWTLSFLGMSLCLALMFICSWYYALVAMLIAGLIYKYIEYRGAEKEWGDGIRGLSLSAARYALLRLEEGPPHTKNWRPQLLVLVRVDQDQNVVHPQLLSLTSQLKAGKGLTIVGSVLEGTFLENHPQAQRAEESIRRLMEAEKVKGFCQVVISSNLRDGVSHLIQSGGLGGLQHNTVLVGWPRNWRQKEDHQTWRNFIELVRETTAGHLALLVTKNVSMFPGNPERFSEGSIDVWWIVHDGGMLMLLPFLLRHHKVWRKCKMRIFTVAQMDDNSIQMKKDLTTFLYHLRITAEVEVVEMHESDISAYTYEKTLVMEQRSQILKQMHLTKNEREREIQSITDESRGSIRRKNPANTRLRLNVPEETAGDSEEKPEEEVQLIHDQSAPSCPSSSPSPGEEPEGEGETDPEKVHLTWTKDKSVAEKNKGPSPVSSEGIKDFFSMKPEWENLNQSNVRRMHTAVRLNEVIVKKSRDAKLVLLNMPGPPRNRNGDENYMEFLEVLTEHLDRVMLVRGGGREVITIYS
WT yeast gro inh: growth inhibition of WT strain, primary screen, mitochondrial fusion inhibitor project, WT and mutant strains, chemical genetic; mitochondrial fusion phenotypic screen; inhibition, % at 10 µM; hit rate 2.1% among 190,000; in the data active = inhibition above about 58%; tested in S. cerevisiae
BB579 growth dn: growth inhibitors of yeast BB579 in restrictive medium, primary screen, yeast lifespan-shortening project, S. cerevisiae; inhibition, % at 10 µM; OD615, 48 h; AID 804, 2007; hit rate 0.51% among 140,000;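 active = inhibition above a set limit, 3 SD over the mean compound inhibition, cut at about 44% in these data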
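System: Saccharomyces cerevisiae DeaD strain BB579, replicative lifespan model yeast. Buffer or medium: restrictive glucose-based CSMM-D medium. Doses: one dose, 10 µM compound with 0.25% DMSO. Timing: 4 h preincubation and 48 h exposure at 30 °C. Detection: turbidity as optical density at 615 nm. Benchmarks: amphotericin B 10 µg/mL, positive.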
KCC2 secondary: KCC2 modulators in sodium-free buffer, confirmation, cell-based, HEK293 KCC2, thallium flux, secondary assay; shares compounds with KCC2 mod; FluoZin2 fluorescence; stronger effect = higher value; normalised thallium flux (F/F0 slope) at 10 µM; hit rate 15% among 3,700;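 active = thallium flux slope above the same plate's solvent-only control mean plus 3 SD; inconclusive = the two replicate wells disagree; inactive = no significant difference from solvent-only control wells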
KCC2 bumet counter: thallium flux persisting under bumetanide in KCC2 cells, confirmation, counter-screen for KCC2 modulator project, cell-based, HEK293 KCC2, FluoZin2, secondary assay 3; shares compounds with KCC2 mod; HEK293-KCC2 + bumetanide/ouabain; stronger effect = higher value; normalized thallium flux at 10 µM; hit rate 49% among 3,700; AID 1714, 2009;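 active = thallium entry rate above the same plate's blocked-transporter control wells by more than 3 SD; inconclusive = the two repeat wells disagree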;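 note: raw slope of fluorescence over initial fluorescence between 10 and 20 s after thallium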
KCC2 sec2: KCC2 modulators without ouabain present, confirmation, cell-based, HEK293 KCC2, thallium flux, FluoZin2, secondary assay 2; thallium flux FluoZin2 fluorescence; actives lie on both sides; F/F0 rise rate, 10–20 s post-thallium; hit rate 23% among 3,700; shares compounds with KCC2 mod; normalized thallium flux at 10 µM;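 active = thallium flux slope more than 3 SD above or below the plate's solvent-only control mean, mostly below; inconclusive = the two repeat wells disagreed; inactive = no significant shift from solvent-only controls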;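 note: raw slope with 0.1% DMSO as baseline and bumetanide as block control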
HEK293 Tl flux: thallium flux modulation in parental HEK cells, confirmation, counter-screen for KCC2 modulator project, cell-based, counterscreen 1; thallium flux rate (normalised fluorescence) at 10 µM; HEK293 parental cells, thallium flux FluoZin2, ouabain; baseline-ratio fluorescence slope, 10–20 s after thallium; shares compounds with KCC2 mod; AID 1716, 2009; hit rate 46% among 3,700;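 active = thallium flux rate significantly above the same plate's solvent-only control wells, beyond their mean plus 3 SD; inconclusive = the two replicate wells gave conflicting results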
KCC2 retest ouab: KCC2 inhibitors and activators, ouabain retest, confirmation, HEK-KCC2 cells | shares compounds with KCC2 mod | HEK293-KCC2, thallium flux FluoZin2 fluorescence; bidirectional: low = inhibitor, high = activator | raw Tl+ flux slope (below DMSO = inhibition, above = activation) at 10 µM | hit rate 48% among 3,700 | AID 1717, 2009;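 active = thallium flux slope beyond 3 SD from same-plate DMSO control mean in most replicates, usually higher, sometimes lower; inconclusive = repeat tests gave conflicting results; inactive = no significant difference from controls in most replicates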;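 note: slope of initial-normalized fluorescence between seconds 10 and 20 after thallium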
HEK counter2: native HEK Tl+ uptake effects, second counter-screen – HEK cells, counterscreen 2, counter-screen for KCC2 modulator project, confirmation; shares compounds with KCC2 mod; HEK293 parental, thallium flux FluoZin-2 fluorescence slope; thallium flux slope at 10 µM; hit rate 33% among 3,700; AID 1718, 2009;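 active = thallium flux slope above the same plate's solvent-control mean plus 3 SD in both duplicate wells; inconclusive = duplicate wells that disagreed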;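 note: run without ouabain in cells lacking the KCC2 cotransporter; slope of fluorescence scaled to its starting value between 10 and 20 s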
An asterisk follows results filed as active; i = inactive; u = inconclusive; x = no result shown. Sampled rows, rich in hits. Any-hit rate of the full collection: about 5.5%.

SMILES	Yeast lifespan up	RAM network inh	KCC2 mod	WT yeast gro inh	BB579 growth dn	KCC2 secondary	KCC2 bumet counter	KCC2 sec2	HEK293 Tl flux	KCC2 retest ouab	HEK counter2
CCOC(=O)c1ccc(NC(=O)CSc2nnc(-c3cccs3)n2CC)cc1	-14	1	-0.19	3	-32	x	x	x	x	x	x
COc1ccc(OCCCC(=O)NC(C)c2ccccc2)cc1 (stereo not drawn)	-3	1	0.36	-7	-16	x	x	x	x	x	x
O=C(Nc1ccccc1)/C(=C\c1ccncc1)NC(=O)c1ccccc1	-10	1	5.4*	12	-52	0.015	0.0051	0.027	u	0.017	0.011
O=c1cc(-c2ccccc2)[nH]n1-c1nc2ccccc2s1	-6	3	14*	-14	17	0.0082	0.037*	u	0.025*	0.04*	0.017*
Cn1c(SCC(=O)Nc2nc3c(s2)CCCC3)nnc1-c1ccccc1	-11	4	-4.8*	12	-10	0.0074	0.0054	0.023*	0.0082	0.018*	0.012
CCn1c(=S)[nH]c2ccccc21	-2	0	-0.88	8	11	x	x	x	x	x	x
CCOC(=O)c1cncc(O)c1	x	x	0.15	x	x	x	x	x	x	x	x
S=c1[nH]nc(-c2ccco2)n1/N=C/c1ccc(Cl)cc1	-5	2	4.1*	42	0	0.015*	0.15*	0.032	0.053*	0.074*	0.013*
COc1ccc(/C=C/C(=O)NC(=S)NNC(=O)c2cccs2)cc1	x	5	12*	-15	x	0.0079	0.023*	0.038	0.022*	0.037*	0.021*
CC1(C)CC(=O)c2c(-c3cccnc3)n[nH]c2C1	-11	1	x	-18	-50	0.01	0.0056	0.034	0.0078	0.02	0.012
O=C(c1ccccc1F)N1CCCC(C(=O)N2CCc3ccccc3C2)C1 (stereo not drawn)	x	x	-0.11	x	x	x	x	x	x	x	x
COc1cc(-c2nc(CN3CCN(c4ncccn4)CC3)c(C)o2)ccc1F	x	1	-3*	8	x	0.0059	0.0043	0.032	u	0.021	u
COc1cccc(/C=C2\SC(=S)NC2=O)c1OS(=O)(=O)c1ccc(NC(C)=O)cc1	8	4	-5.8*	2	-35	u	0.0059	u	0.0055*	0.014*	0.0094
COc1ccc(O)c(C(=O)c2coc(=N)c(C(=O)Nc3ccc(SC(F)F)cc3)c2)c1	x	5	0.091	32	x	x	x	x	x	x	x
CC(C(=O)N=c1sc2ccccc2n1C)N1C(=O)C2CC=CCC2C1=O (stereo not drawn)	-3	0	x	4	-69	0.0072	u	u	0.0073	u	0.011
O=C(CSc1cccc2cccnc12)N/N=C/c1ccc(O)cc1	x	x	0.84	x	x	x	x	x	x	x	x
Cc1cc(NC(=O)COC(=O)[C@@H](NS(=O)(=O)c2ccc(Br)cc2)C(C)C)no1	x	x	0.85	x	x	x	x	x	x	x	x
CC(Oc1ccccc1F)C(=O)NNC(=O)c1cc2ccccc2o1 (stereo not drawn)	x	2	x	-1	x	0.0072	0.028*	0.034	0.022*	0.03*	0.016*
CC(=O)N1CCCc2cc(S(=O)(=O)CCC(=O)N3CCN(c4cccc(C)c4)C(C)C3)ccc21 (stereo not drawn)	-6	1	-3.6*	2	8	0.0076	0.0049	0.026	0.0073	0.018	0.01
C=CCN1C(=O)CS/C1=N\N=C\c1cccc([N+](=O)[O-])c1	x	3	0.62	-10	x	x	x	x	x	x	x
Oc1c(/C=C/C=C/C=Nc2ccccc2)sc(=S)n1Cc1ccccc1	x	x	-1.4	x	x	x	x	x	x	x	x
CCC12CN3CC(CC)(CN(C1)C3c1ccc([N+](=O)[O-])o1)C2=O (stereo not drawn)	x	1	1.5	-4	x	x	x	x	x	x	x
COc1ccccc1CNc1ccc([N+](=O)[O-])cc1C	x	0	-2.4	-8	x	x	x	x	x	x	x
COc1ccc2c(C)cc(=S)[nH]c2c1	x	2	8*	6	x	0.017	0.015*	0.03	0.013*	0.019	0.014*
C/C(=N\NC(=O)CCc1ccc(S(=O)(=O)N2CCOCC2)cc1)c1ccccc1Cl	x	0	0.39	-2	x	x	x	x	x	x	x
SMILES	Yeast lifespan up	RAM network inh	KCC2 mod	WT yeast gro inh	BB579 growth dn	KCC2 secondary	KCC2 bumet counter	KCC2 sec2	HEK293 Tl flux	KCC2 retest ouab	HEK counter2
CCCCn1c(=O)[nH]c(=O)c2c1nc(-c1ccc(C#N)cc1)n2C1CCCC1	3	5	-1.1	5	-84	x	x	x	x	x	x
Cc1ccc(CNC(=O)c2cc(COc3c(F)cccc3F)on2)s1	x	4	x	21	x	0.0068	0.0064	0.033	0.0037	0.015*	0.011
Cc1cc(SCC(=O)NC(=O)NCc2ccco2)nc2c(C)cccc12	-14	0	4.4*	-9	-19	0.0076	0.0063*	0.034	0.019*	u	0.016*
CSc1ccccc1NC(=S)Nc1ccc(S(N)(=O)=O)cc1	x	4	3*	11	x	0.0075	0.0075*	0.033	0.0096*	u	u
O=C(CCSCCc1ccccn1)Nc1ccc(Cc2ccncc2)cc1	x	-1	-3.4*	-13	x	0.0069	0.0044	u	0.0073	0.018	0.011
O=C(NCc1ccco1)c1sc(=S)n2c1[nH]c(=O)c1ccccc12	-11	3	x	32	-23	x	x	x	x	x	x
CCCn1c(O)c(N=NC(=O)c2cccnc2)c2cc(Br)ccc21	x	x	-1.1	x	x	x	x	x	x	x	x
CCCn1nnc2c(=O)oc3ccccc3c21	7	2	-2.8	-20	-41	x	x	x	x	x	x
